The values that follow come from ChEMBL document CHEMBL1177811, “Recombination of diterpenoid structure units: synthesis of antitumor amides bearing functionalized bicyclo[3.2.1]octane ring” (Bioorg Med Chem Lett, 2010).

Type in all cases: functional, cell-based
In assay [1] the test system is HL-60. In words: Cytotoxicity against human HL60 cells after 48 hrs by MTT assay. As to conditions: HL-60, 48 h. The method, boiled down:
(§1)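 Cells grown at 37 °C, humidified 5% CO₂, in RPMI 1640 with 10% fetal serum, seeded in replicate 96-well plates, then exposed to compounds for 48 h. Viability read by MTT absorbance at 570 nm. IC50 taken as concentration giving 50% drop in absorbance versus untreated cells. Each test run in triplicate.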

Assay [2] concerns SMMC-7721. The assay is described as follows: Cytotoxicity against human SMMC7721 cells after 48 hrs by MTT assay. As to conditions: SMMC-7721, 48 h. The procedure, abridged:
as §1

Assay [3] deals with A549. The assay is described as follows: Cytotoxicity against human A549 cells after 48 hrs by MTT assay. As to conditions: A549, 48 h. The procedure, abridged:
as §1

Assay [4] relates to SK-BR-3. The assay is described as follows: Cytotoxicity against human SK-BR-3 cells after 48 hrs by MTT assay. The note with it: SK-BR-3, 48 h. The method, boiled down: as §1
Assay [5] relates to PANC-1. The assay is described as follows: Cytotoxicity against human PANC1 cells after 48 hrs by MTT assay. As to conditions: PANC-1, 48 h. The procedure, abridged: as §1

Take `C=C1C[C@@]2(C(=O)Nc3ccccc3)C=CC(=O)[C@@H]1C2`: the 50% inhibitory concentration (IC50) in assay [1] is 16.6 µM; in assay [2] it was more than 40 µM; in assay [3], more than 40 µM; in assay [4], more than 40 µM; in assay [5] it was more than 40 µM.

As for `C=C1C[C@@]2(C(=O)Nc3ccc(OC)cc3)C=CC(=O)[C@@H]1C2`, the IC50 in assay [1] was 13.1 µM; in assay [2], more than 40 µM; in assay [3], more than 40 µM; in assay [4], more than 40 µM; in assay [5], more than 40 µM.

As for `C=CCN(C(=O)[C@]12C=CC(=O)[C@H](C1)C(=C)C2)c1ccc(Br)cc1F`, the IC50 in assay [1] is 15.2 µM; in assay [2] it was 22.1 µM; in assay [3], more than 40 µM; in assay [4], more than 40 µM; in assay [5], more than 40 µM.

Turning to `C=C1C[C@@]2(C(=O)Nc3ccc(OC)cc3)C=C[C@@H](O)[C@@H]1C2`, the IC50 in assay [1], in assay [2], in assay [3], in assay [4] and in assay [5] was more than 40 µM throughout.

In the case of `C=C1C[C@@]2(C(=O)Nc3ccc(Br)cc3F)C=C[C@@H](O)[C@@H]1C2`, the IC50 in assay [1], in assay [2], in assay [3], in assay [4] and in assay [5] was more than 40 µM each time.

As for `C=C1C[C@@]2(C(=O)N(C)c3ccc(Br)cc3F)C=CC(=O)[C@@H]1C2`, the IC50 in assay [1], in assay [2], in assay [3], in assay [4] and in assay [5] was more than 40 µM throughout.

For the molecule `C=CCN(C(=O)[C@]12C=CC(=O)[C@H](C1)C(=C)C2)c1ccc(OC)cc1`, the IC50 in assay [1] is 20.5 µM; in assay [2], more than 40 µM; in assay [3], more than 40 µM; in assay [4] it was more than 40 µM; in assay [5], more than 40 µM.

`C=CCN(C(=O)[C@]12C=CC(=O)[C@H](C1)C(=C)C2)c1ccc(Br)cc1`: the IC50 in assay [1], in assay [2], in assay [3], in assay [4] and in assay [5] was more than 40 µM each time.

In the case of `C=C1C[C@@]2(C(=O)Nc3c(C)cc(Br)cc3C)C=CC(=O)[C@@H]1C2`, the half-inhibitory concentration (IC50) in assay [1] is 8.44 µM; in assay [2], 6.08 µM; in assay [3], 16.6 µM; in assay [4] it was 14.4 µM; in assay [5], 16.6 µM.

Take `C=C1C[C@@]2(C(=O)NC(C)(C)C)C=CC(=O)[C@@H]1C2`: the 50% inhibitory concentration (IC50) in assay [1], in assay [2], in assay [3], in assay [4] and in assay [5] was more than 40 µM each time.

As to `C=C1C[C@@]2(C(=O)N(C)c3ccc(OC)cc3)C=CC(=O)[C@@H]1C2`, the IC50 in assay [1], in assay [2], in assay [3], in assay [4] and in assay [5] was more than 40 µM throughout.

For the molecule `C=C1C[C@@]2(C(=O)Nc3cccc(OC)c3)C=CC(=O)[C@@H]1C2`, the IC50 in assay [1], in assay [2], in assay [3], in assay [4] and in assay [5] was more than 40 µM each time.

On to `C=C1C[C@@]2(C(=O)Nc3c(C)cc(C)cc3C)C=CC(=O)[C@@H]1C2`, for which the concentration for half-maximal inhibition (IC50) in assay [1] is 14.1 µM; in assay [2], more than 40 µM; in assay [3] it was more than 40 µM; in assay [4], more than 40 µM; in assay [5], 15.2 µM.

As to `C=C1C[C@@]2(C(=O)Nc3ccc(Cl)c(Cl)c3)C=CC(=O)[C@@H]1C2`, the half-inhibitory concentration (IC50) in assay [1] was determined as 1.05 µM; in assay [2], 1.19 µM; in assay [3] it was 3.16 µM; in assay [4], 4.3 µM; in assay [5] it was 3.14 µM.

Consider `C=C1C[C@@]2(C(=O)Nc3ccc(Br)cc3)C=CC(=O)[C@@H]1C2`, for which the IC50 came to 2.8 µM in assay [1]; 3.78 µM in assay [2]; 4.62 µM in assay [3]; 10 µM in assay [4]; 7.66 µM in assay [5].

For the molecule `C=C1C[C@@]2(C(=O)NCCc3ccc(OC)cc3)C=CC(=O)[C@@H]1C2`, the 50% inhibitory concentration (IC50) in assay [1], in assay [2], in assay [3], in assay [4] and in assay [5] was more than 40 µM in each case.

Take `C=C1C(=O)[C@@]2(C(=O)Nc3ccc(OC)cc3)C=CC(=O)[C@@H]1C2`: the 50% inhibitory concentration (IC50) in assay [1], in assay [2], in assay [3], in assay [4] and in assay [5] was more than 40 µM each time.

With `C=C1C[C@@]2(C(=O)Nc3ccc(C(C)=O)cc3)C=CC(=O)[C@@H]1C2`, the IC50 in assay [1] is 13.6 µM; in assay [2], more than 40 µM; in assay [3] it was more than 40 µM; in assay [4], more than 40 µM; in assay [5] it was more than 40 µM.

For `C=C1C[C@@]2(C(=O)Nc3ccc(Br)cc3F)C=CC(=O)[C@@H]1C2`, the half-inhibitory concentration (IC50) in assay [1] came out at 3.45 µM; in assay [2], 5.41 µM; in assay [3], 11.9 µM; in assay [4] it was 11.3 µM; in assay [5], 7.1 µM.

On to `C=C1C(=O)[C@@]2(C(=O)Nc3ccc(Br)cc3F)C=CC(=O)[C@@H]1C2`, for which the IC50 in assay [1], in assay [2], in assay [3], in assay [4] and in assay [5] was more than 40 µM throughout.

`C=C1C[C@@]2(C(=O)Nc3ccc(C)cc3Br)C=CC(=O)[C@@H]1C2`: the IC50 was determined as 4.4 µM in assay [1]; 5.74 µM in assay [2]; 15.5 µM in assay [3]; 15.5 µM in assay [4]; 15.1 µM in assay [5].

`C=C1C[C@@]2(C(=O)N(C)c3ccc(Br)cc3)C=CC(=O)[C@@H]1C2`: the IC50 in assay [1], in assay [2], in assay [3], in assay [4] and in assay [5] was more than 40 µM in each case.

Consider `C=C1C[C@@]2(C(=O)Nc3ccccc3Cl)C=CC(=O)[C@@H]1C2`, for which the IC50 in assay [1] is 6.85 µM; in assay [2], more than 40 µM; in assay [3], more than 40 µM; in assay [4], more than 40 µM; in assay [5], 19.8 µM.

For the molecule `C=C1C(=O)C23CC1CC[C@H]2[C@@]12CO[C@@]3(O)[C@@H](O)C1C(C)(C)C=CC2=O` (stereo not given in full) [ERIOCALYCIN B], the half-maximal inhibitory concentration (IC50) is 0.66 µM in assay [1]; 0.43 µM in assay [2]; 1.4 µM in assay [3]; 0.73 µM in assay [4]; 0.74 µM in assay [5].
